Blank lines part the entries; values can stand above or below the compound they belong to.
Tests used:
[1] = molecular target: T1, Kif15-N700 (Homo sapiens, UniProt Q9NS87); test: MT gliding assay with Kif15-N700; assay type: biochemical; settings: for Kif15 MT gliding inhibition (SAR, in words): 750 nM; for effect on Kif15-driven MT gliding at a single concentration: GW108X 10 μM for 1 minute, Kif15-IN-1 1.72 μM; for reversibility of Kif15 inhibition in MT gliding assay: wash out experiment
T1 sequence (Q9NS87 1-700 limits assumed): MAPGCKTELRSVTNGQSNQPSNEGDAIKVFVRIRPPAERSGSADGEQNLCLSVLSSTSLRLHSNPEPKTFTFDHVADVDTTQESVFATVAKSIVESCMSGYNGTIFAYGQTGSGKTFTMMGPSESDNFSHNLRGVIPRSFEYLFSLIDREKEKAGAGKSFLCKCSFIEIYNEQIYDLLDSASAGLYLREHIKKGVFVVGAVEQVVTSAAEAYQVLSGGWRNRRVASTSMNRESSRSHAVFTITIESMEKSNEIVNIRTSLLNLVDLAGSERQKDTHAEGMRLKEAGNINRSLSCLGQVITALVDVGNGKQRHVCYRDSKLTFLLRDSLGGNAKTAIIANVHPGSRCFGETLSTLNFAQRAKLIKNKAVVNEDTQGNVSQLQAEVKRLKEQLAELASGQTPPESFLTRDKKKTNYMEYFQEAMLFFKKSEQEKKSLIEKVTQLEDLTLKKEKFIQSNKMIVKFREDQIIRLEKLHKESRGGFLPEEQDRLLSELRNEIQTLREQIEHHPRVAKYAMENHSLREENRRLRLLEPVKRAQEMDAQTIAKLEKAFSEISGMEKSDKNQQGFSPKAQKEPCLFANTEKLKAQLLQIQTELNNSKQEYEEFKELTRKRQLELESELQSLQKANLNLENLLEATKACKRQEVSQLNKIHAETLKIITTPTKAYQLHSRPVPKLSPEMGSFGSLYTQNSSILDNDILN
Method in brief: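 Motility assay in which Kif15-N700 glides fluorescent MTs, scored by gliding velocity. The SAR screen used 750 nM test compound in triplicate (some in duplicate), with n ≥ 30 measurements per replicate. Concentration-response series ran 10 to 0.2 μM (12 concentrations) or 30 to 0.1 μM (5 concentrations). For reversibility, gliding was started in DMSO, then 10 μM compound was added for 1 minute, followed by a double wash-out.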

[2] = molecular target: T1, Kif15-N700; test: MT-stimulated ATPase activity of Kif15-N700 at varying ATP or MT concentrations; assay type: biochemical; settings: for mode of inhibition with respect to ATP: Lineweaver-Burk analysis
[3] = molecular target: T2, Kif15 (Homo sapiens, UniProt Q9NS87); test: Kif15 localization and protein level in RPE-1 cells; assay type: cell-based; settings: 25 μM
T2 sequence (Q9NS87 1-1388): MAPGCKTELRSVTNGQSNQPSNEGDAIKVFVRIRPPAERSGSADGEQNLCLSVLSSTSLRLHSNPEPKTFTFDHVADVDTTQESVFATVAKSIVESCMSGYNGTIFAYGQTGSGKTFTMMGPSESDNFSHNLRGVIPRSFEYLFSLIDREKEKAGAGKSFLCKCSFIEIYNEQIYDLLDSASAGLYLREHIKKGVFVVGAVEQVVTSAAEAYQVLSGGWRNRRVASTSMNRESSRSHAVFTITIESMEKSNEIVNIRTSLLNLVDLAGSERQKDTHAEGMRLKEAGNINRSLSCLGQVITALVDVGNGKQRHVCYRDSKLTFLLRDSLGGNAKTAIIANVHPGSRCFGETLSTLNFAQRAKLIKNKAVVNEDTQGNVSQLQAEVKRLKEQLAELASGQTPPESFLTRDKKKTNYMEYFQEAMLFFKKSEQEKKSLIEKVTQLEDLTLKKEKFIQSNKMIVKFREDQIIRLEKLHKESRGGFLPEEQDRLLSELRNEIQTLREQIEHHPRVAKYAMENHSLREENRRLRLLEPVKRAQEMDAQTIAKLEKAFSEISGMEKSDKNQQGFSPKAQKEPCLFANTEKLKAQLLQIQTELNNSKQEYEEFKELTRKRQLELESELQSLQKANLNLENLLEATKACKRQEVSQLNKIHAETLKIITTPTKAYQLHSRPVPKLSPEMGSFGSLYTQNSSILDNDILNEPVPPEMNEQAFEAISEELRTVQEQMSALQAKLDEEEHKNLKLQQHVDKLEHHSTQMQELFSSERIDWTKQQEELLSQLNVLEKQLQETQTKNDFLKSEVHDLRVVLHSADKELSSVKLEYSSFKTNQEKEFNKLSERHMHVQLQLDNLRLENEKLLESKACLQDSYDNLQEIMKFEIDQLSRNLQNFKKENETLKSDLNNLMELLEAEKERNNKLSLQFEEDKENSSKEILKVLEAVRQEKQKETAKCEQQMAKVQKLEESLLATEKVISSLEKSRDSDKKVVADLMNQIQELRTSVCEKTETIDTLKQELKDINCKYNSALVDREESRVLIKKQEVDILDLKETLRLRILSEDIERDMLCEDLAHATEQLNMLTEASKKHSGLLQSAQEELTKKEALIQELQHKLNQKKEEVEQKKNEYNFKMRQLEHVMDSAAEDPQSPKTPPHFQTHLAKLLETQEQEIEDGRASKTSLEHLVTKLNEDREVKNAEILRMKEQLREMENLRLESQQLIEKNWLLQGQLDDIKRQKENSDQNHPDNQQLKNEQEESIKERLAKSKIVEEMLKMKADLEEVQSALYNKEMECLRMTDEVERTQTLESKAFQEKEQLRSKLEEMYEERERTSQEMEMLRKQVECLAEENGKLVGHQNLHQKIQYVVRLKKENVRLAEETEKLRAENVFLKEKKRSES
Method in brief: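 TP53−/− RPE-1 cells were exposed to the test compound at 25 μM or to DMSO for 24 h, then immunostained for Kif15, tubulin and DNA. Imaging used max-intensity z-projections or single optical sections. Spindle-bound Kif15 was quantified on metaphase MTs as the ratio of Kif15 to tubulin fluorescence intensity. 25–30 cells were analysed, pooled from triplicate experiments.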

[4] = tested on: RPE-1 cells; settings: cited from earlier work
[5] = tested on: TP53−/− RPE-1 cells; test: Spindle morphology; assay type: cell-based; settings: 25 μM
Method in brief: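 TP53−/− RPE-1 cells were exposed to 25 μM test compound or DMSO for 24 h and stained for tubulin, Kif15 and DNA. Pre-anaphase microtubule arrays were scored for bipolarity, in triplicate with at least 100 cells per replicate; spindle lengths were compared with DMSO-treated cells.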

[6] = tested on: KIRC-1 cells; test: Spindle monopolarity in K5I-resistant KIRC-1 cells; assay type: cell-based
[7] = ATP varied, high MT concentration

Kif15 MT gliding inhibition (SAR, in words) [1]: reduced in activity
Compound: Cc1cc(/C=C2\C(=O)Nc3ccc(C(=O)c4ccco4)cc32)cc(C)c1O [Compound 9]

Kif15 MT gliding inhibition (SAR, in words) [1]: intermediary inhibition
Compound: O=C1Nc2ccc(C(=O)c3ccco3)cc2/C1=C/c1cc(Cl)c(O)c(Br)c1 [Compound 7]

Compound: O=C1Nc2ccc(C(=O)c3ccco3)cc2/C1=C/c1cc(I)c(O)c(I)c1 [Compound 5]
Kif15 MT gliding inhibition (SAR, in words) [1]: not as well tolerated

Kif15 MT gliding inhibition (SAR, in words) [1]: abolished activity
Compound: O=C1Nc2ccc(C(=O)c3ccco3)cc2/C1=C/c1cc(Br)cc(Br)c1 [Compound 8]

Kif15 MT gliding inhibition (SAR, in words) [1]: intermediary inhibition
Compound: O=C1Nc2ccc(C(=O)c3ccco3)cc2/C1=C/c1cc(F)c(O)c(Br)c1 [Compound 6]

Kif15 MT gliding inhibition (SAR, in words) [1]: abolished activity
Compound: COc1c(Br)cc(/C=C2\C(=O)Nc3ccc(C(=O)c4ccco4)cc32)cc1Br [Compound 10]

change in KM^ATP [2, 7]: increase | mode of inhibition with respect to ATP [2]: competes with ATP binding | effect on Kif15-driven MT gliding at a single concentration [1]: abolishes Kif15-driven MT gliding | reversibility of Kif15 inhibition in MT gliding assay [1]: reversible | effect on spindle-bound levels of Kif15 [3]: did not reduce
Compound: CCOC(=O)c1sc(NC(=O)[C@H](C(C)C)n2c(=O)[nH]c3ccccc3c2=O)nc1C [Kif15-IN-1, reference compound]

Compound: BRD9876
effect on spindle integrity [4]: does not cause spindle collapse

change in KM^ATP [2, 7]: no change | change in Vmax [2, 7]: decrease | mode of inhibition with respect to ATP [2]: not competing with ATP binding | change in KM^MT ([2]; MT varied, saturating ATP): increase | effect on Kif15-driven MT gliding at a single concentration [1]: eliminate MT gliding | reversibility of Kif15 inhibition in MT gliding assay [1]: reversible
Compound: O=C1Nc2ccc(C(=O)c3ccco3)cc2/C1=C/c1cc(Cl)c(O)c(Cl)c1 [GW108X]
spindle length (effect in words) [5]: unaffected | dose dependence of block of spindle assembly [6]: dose-dependent

From paper PMC6681659 (Bioorganic & medicinal chemistry letters, 2018)
